Screens from PubChem BioAssay.
ERp5 inh: inhibitors of human ERp5; ERp5 insulin aggregation, absorbance 650 nm, 90 min; 0.05% of 350,000 active; AID 651711; inhibition, % at 9.99 µM;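 active = mean replicate inhibition above about 25%, with every replicate also reaching it, limit read from the data, passing the limit was not always enough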
PDI turbidity: blocks human protein disulfide isomerase activity; P07237; inhibition, % at 10 µM; PDI insulin aggregation turbidity, A650, 90 min; 0.052% of 350,000 active;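 active = mean inhibition across replicates of 30% or more, whatever share of single replicates reach that level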
Target sequence (P07237 whole entry, looked up): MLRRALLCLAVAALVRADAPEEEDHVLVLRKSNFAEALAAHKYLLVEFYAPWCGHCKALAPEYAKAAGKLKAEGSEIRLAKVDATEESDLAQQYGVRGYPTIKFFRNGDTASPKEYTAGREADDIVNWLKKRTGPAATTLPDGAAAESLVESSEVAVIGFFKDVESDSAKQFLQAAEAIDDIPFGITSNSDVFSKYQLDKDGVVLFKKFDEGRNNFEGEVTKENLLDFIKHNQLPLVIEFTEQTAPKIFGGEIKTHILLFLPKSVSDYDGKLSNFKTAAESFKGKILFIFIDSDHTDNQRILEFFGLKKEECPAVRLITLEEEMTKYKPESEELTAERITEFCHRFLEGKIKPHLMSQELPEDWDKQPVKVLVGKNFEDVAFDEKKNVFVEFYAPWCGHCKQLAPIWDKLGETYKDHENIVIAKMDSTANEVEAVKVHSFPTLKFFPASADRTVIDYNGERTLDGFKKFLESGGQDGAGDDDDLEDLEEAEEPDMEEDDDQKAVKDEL
GSIS activator: GLuc luminescence reporter in INS-1E cells, primary screen for activators of glucose-dependent secretion of insulin; INS-1E GLuc reporter insulin secretion, 2-3 h; activation, % at 16.6 µM; 0.61% of 370,000 active; AID 743287;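 active = lowest replicate activation of at least 40%, so every replicate reaches that level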
FN deposition inh: fibronectin deposition inhibition; AH1F fibroblasts, Alexa488-fibronectin deposition fluorescence, overnight; inhibition, % at 12.6 µM; 0.086% of 350,000 active; AID 743247;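 active = mean inhibition across replicates of 30% or more, regardless of how many single replicates reach that level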
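test system = AH1F fibroblasts assembling fluorescent fibronectin matrix | quantity = 10000 AH1F cells per well | buffer or medium = DMEM plus 2% serum, read in PBS | doses = single dose, pinned | incubation = 1 h cell attachment, overnight exposure to compound and label | detection = fluorescence at 485 nm excitation, 525 nm emission | read-out basis = inhibition from reduced deposited-fibronectin fluorescence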
Env fusion inh: blocks HIV Env-driven cell-cell fusion; HeLa-JRFL Env/CEM21 cell fusion, luciferase; inhibition, % at 12.3 µM; 1.1% of 360,000 active;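 active = mean replicate inhibition score of at least 50 and every replicate individually at or above 50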
Numbers stand for hits; n = inactive; x = not tested or not shown; [ ] = remark or other dose. Compounds with a hit are over-represented: about 1.4% of the library has one in this group of screens.

SMILES	ERp5 inh	PDI turbidity	GSIS activator	FN deposition inh	Env fusion inh
O=C(O)C[C@@H]1C[C@H]2c3cc(NC(=O)NC4CCCCC4)ccc3O[C@H]2[C@@H](CO)O1	n	x	n	n	n
Cc1cc(Oc2cccnc2)ccc1NC(=O)Cc1cn(C)c2ccccc12	n	x	161.9	n	n
COc1ccccc1[C@@H]1C(c2ccccc2)=NN(c2ccccc2)[C@H]1C(=O)N1CCOC1=O	n	n	n	x	n
C[C@@H]1CN([C@H](C)CO)C(=O)c2cccc(NS(=O)(=O)c3ccccc3)c2O[C@H]1CN(C)Cc1ccccc1	n	x	n	x	x
C/C(=N\NC(=S)NC(C)C)c1ccccc1	n	n	54.0	n	n
CC(C)NC(=O)N(C)C[C@H]1Oc2ncccc2C(=O)N(C)C[C@H]1C	x	x	n	n	x
Cc1ccc(SC(C)C(=O)NC(N)=O)c(C)c1 (stereo not given)	n	n	41	n	n
Cc1cc2ncn(S(=O)(=O)N3CCOCC3)c2cc1C	x	n	x	x	x
Cc1ccc(-c2csc(NCCc3nc4cc(Cl)c(Cl)cc4n3CCCO)n2)cc1	n	n	n	n	n
COc1ccc(-c2cc(=O)oc3c(C)c(O)c(CN(C)C)cc23)cc1	x	n	x	n	73.1
CCCn1nc(C(=O)Nc2ccc3nc(N4CCOCC4)sc3c2)ccc1=O	n	n	n	n	85.3
COc1ccc(-c2cn(CC[C@@H]3CC[C@@H](NC(=O)Nc4ccc(F)cc4)[C@@H](CO)O3)nn2)cc1	n	x	n	n	x
Cc1c(CCOC(=O)CC23CC4CC(CC(C4)C2)C3)sc[n+]1CC(=O)c1ccc(Br)cc1	x	n	x	n	61
Cc1ccc(S(=O)(=O)Nc2ccc3c(c2)CC(=O)N([C@@H](C)CO)C[C@H](C)[C@@H](CN(C)Cc2ccc(-c4ccccc4)cc2)O3)cc1	n	x	n	n	75.2[16.7 µM]
O=C(NCC[C@@H]1CC[C@H](NC(=O)c2ccccc2F)[C@@H](CO)O1)c1ccc2c(c1)OCO2	n	x	n	n	n
O=C(NCC1OCCc2ccccc21)c1ccc(NC(=O)c2cccc(Br)c2)cc1 (stereo not given)	x	n	253	n	n
CC(C)Cc1nn2c(=O)cc(COc3ccc(NC(=O)c4ccco4)cc3)nc2s1	n	n	46.8	n	n
O=C1CN(C(=O)c2ccc(Br)o2)C(c2ccccc2)c2cc(Cl)ccc2N1 (stereo not given)	n	n	n	n	58.2
CSc1ccccc1C(=O)Nc1nc2ccccc2[nH]1	n	n	n	n	n
COc1ccc(-c2cn[nH]c2-c2ccc(OCc3ccc([N+](=O)[O-])cc3)cc2O)cc1	n	n	n	n	73
CC1CN(c2nc3ccccc3nc2SCC(=O)Nc2cccc(C(F)(F)F)c2)CC(C)O1 (stereo not given)	n	x	n	n	63.9
O=C(C[C@@H]1C=C[C@H](NC(=O)c2ccncc2)[C@H](CO)O1)NCC1CCCCC1	n	x	n	n	n
C=CC[C@H](CC(=O)NCCO)C(=O)N[C@H](COC(=O)[C@@H](CC=C)Cc1ccc(F)cc1)c1ccccc1	n	n	n	n	n
Cc1ccc(S(=O)(=O)N(C)C[C@H]2Oc3ccc(NC(=O)C4CCCCC4)cc3CC(=O)N([C@@H](C)CO)C[C@@H]2C)cc1	n	x	n	x	n
CCN1CCN(CCCNC(=O)c2ccc(/C=C3/Sc4ccccc4N(Cc4ccccc4F)C3=O)cc2)CC1	n	n	99.9	n	n
SMILES	ERp5 inh	PDI turbidity	GSIS activator	FN deposition inh	Env fusion inh
CCN(CC)CCOC(=O)c1ccc(N/C=C(/C#N)c2nc(-c3ccc(OC)c(OC)c3)cs2)cc1	n	n	56.2	n	n
COC(=O)C1=C(C)N(Cc2cccc(C(F)(F)F)c2)C(=NCc2ccc3c(c2)OCO3)NC1c1cccc(F)c1 (stereo not given)	n	x	40	n	n
C[C@H]1CN([C@@H](C)CO)C(=O)c2cc(NS(=O)(=O)c3ccc(Cl)cc3)ccc2O[C@@H]1CN(C)Cc1ccncc1	n	x	n	x	n
CCNc1nc(NC(C)CC)nc(ON=C(C)C)n1 (stereo not given)	n	n	55.7	n	n
O=S(=O)(c1ccccc1)N1CCCCN2[C@H](CO)[C@H](c3ccc(C#Cc4cccnc4)cc3)[C@H]2C1	n	x	n	x	x
Cc1cc(Br)c2c(c1)C1(OCCO1)C(=O)N2	n	n	41	n	n
